Laboratory results from publication PMC2761767 (Journal of medicinal chemistry, 2009).
Like-named read-outs stand apart in the source and are kept apart here.

What was measured:
HL-60 (leukemia) cells = assay: MTT cytotoxicity assay, HL-60; format: cell-based, human; details: read-out: IC50, in vitro cytotoxicity, HL-60, HL-60 cells
Hep 3B (hepatoma) cells = assay: MTT cytotoxicity assay, Hep 3B; format: cell-based, human; details: read-out: IC50, in vitro cytotoxicity, Hep 3B, Hep 3B cells
[1] = system: HCT-116 (colon cancer) cells; assay: MTT cytotoxicity assay, HCT-116; format: cell-based, human; details: read-out: IC50, in vitro cytotoxicity, HCT-116, HCT-116 cells
[2] = system: KB-VIN (p-glycoprotein-expressing epidermoid carcinoma of the nasopharynx) cells; assay: SRB cytotoxicity assay, KB-VIN; format: cell-based, human; details: read-out: IC50, in vitro cytotoxicity, Kb-VIN, KB-VIN cells (vincristine-resistant)
Method in brief: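 For A549, KB, KB-VIN and DU145, an SRB assay was used. Cells were exposed to the test compound or DMSO, fixed with 10% TCA and stained with 0.4% (w/v) SRB in 1% acetic acid. Unbound dye was washed out with 1% acetic acid, bound dye solubilized in 10 mM Trizma base, and absorbance read at 515 nm.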

tubulin = assay: Inhibition of [3H]colchicine binding to tubulin; details: 1 µM tubulin, 5 µM [3H]colchicine, 10 min at 37 °C; for Inhibition of Colchicine Binding % inhibition at tested concentration, 1 µM: 1 µM inhibitor; for Inhibition of Colchicine Binding % inhibition at tested concentration, 5 µM: 5 µM inhibitor
[3] = system: DU145 (prostate cancer) cells; assay: SRB cytotoxicity assay, DU145; format: cell-based, human; details: read-out: IC50, in vitro cytotoxicity, DU145
Method in brief: (§1)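 Cells exposed to test compound or DMSO vehicle for the stated periods, then fixed with 10% TCA. Staining used 0.4% (w/v) sulforhodamine B in 1% acetic acid, with unbound dye washed out in 1% acetic acid. Bound dye was dissolved in 10 mM Trizma base and absorbance read at 515 nm. IC50 taken from the resulting absorbance data.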

[4] = system: KB (epidermoid carcinoma of the nasopharynx) cells; assay: SRB cytotoxicity assay, KB; format: cell-based, human; details: read-out: IC50, in vitro cytotoxicity, KB
Method in brief: as §1

[5] = system: A549 (non-small cell lung carcinoma) cells; assay: SRB cytotoxicity assay, A549; format: cell-based, human; details: read-out: IC50, in vitro cytotoxicity, A549
Method in brief: as §1

[6] = system: seven human cancer cell lines (HL-60, HCT-116, A549, Hep 3B, KB, KB-VIN, DU145); assay: In vitro cytotoxicity, all seven cancer cell lines together; format: cell-based; details: read-out: IC50 values, range over all seven cancer cell lines
[7] = ip, once weekly for 3 courses; prior in vivo study; cited from earlier work
OVCAR-3 xenograft = details: ip, once weekly for 3 courses, cited from earlier work
[8] = system: 60 human tumor cell lines; assay: NCI screening against 60 human tumor cell lines; format: cell-based
[9] = mice model, unpublished data
[10] = system: HL-60, HCT-116, H226, A549, Hep G2 and A498 cancer cell lines; assay: Cytotoxicity of deacetylated amides 46-53; format: cell-based; details: read-out: IC50 values, cytotoxicity

Compound: 2-(1-Anthracenyl)-6,7-methylenedioxyquinolin-4-one [Compound 45]
- IC50 (HL-60 (leukemia) cells): 530 nM
- IC50 (Hep 3B (hepatoma) cells): 2200 nM
- IC50 [1]: 1600 nM

Compound: 2-(1-Naphthalenyl)-6,7-methylenedioxyquinolin-4-one [Compound 39]
- IC50 [2]: 190 nM
- Inhibition of Colchicine Binding % inhibition at tested concentration, 1 µM (tubulin): 33%
- Inhibition of Colchicine Binding % inhibition at tested concentration, 5 µM (tubulin): 67%
- IC50 [3]: 130 nM
- IC50 [4]: 130 nM
- IC50 [5]: 130 nM
- IC50 [6]: 70 to 190 nM
- IC50 (HL-60 (leukemia) cells): 70 nM
- IC50 (Hep 3B (hepatoma) cells): 70 nM
- IC50 [1]: 70 nM

Compound: 2-(2-Benzo[b]furyl)-6,7-methylenedioxyquinolin-4-one [Compound 38]
- IC50 [2]: > 1000 nM
- IC50 [3]: > 1000 nM
- IC50 [4]: > 1000 nM
- IC50 [5]: > 1000 nM
- IC50 (HL-60 (leukemia) cells): > 1000 nM
- IC50 (Hep 3B (hepatoma) cells): > 1000 nM
- IC50 [1]: > 1000 nM

Compound: 2-(2-Benzo[b]thienyl)-6,7-methylenedioxyquinolin-4-one [Compound 36]
- IC50 [2]: > 1000 nM
- IC50 [3]: > 1000 nM
- IC50 [4]: > 1000 nM
- IC50 [5]: > 1000 nM
- IC50 (HL-60 (leukemia) cells): > 1000 nM
- IC50 (Hep 3B (hepatoma) cells): > 1000 nM
- IC50 [1]: > 1000 nM

Compound: 2-(2-Naphthalenyl)-6,7-methylenedioxyquinolin-4-one [Compound 40]
- IC50 [2]: > 1000 nM
- IC50 [3]: > 1000 nM
- IC50 [4]: > 1000 nM
- IC50 [5]: > 1000 nM
- IC50 (HL-60 (leukemia) cells): 500 nM
- IC50 (Hep 3B (hepatoma) cells): > 1000 nM
- IC50 [1]: > 1000 nM

Compound: 2-(2-Quinolinyl)-6,7-methylenedioxyquinolin-4-one [Compound 43]
- IC50 [2]: > 5000 nM
- IC50 [3]: > 5000 nM
- IC50 [4]: > 5000 nM
- IC50 [5]: > 5000 nM
- IC50 (HL-60 (leukemia) cells): > 5000 nM
- IC50 (Hep 3B (hepatoma) cells): > 5000 nM
- IC50 [1]: > 5000 nM

Compound: 2-(2-fluorophenyl)-6,7-methylenedioxyquinolin-4-one [CHM-1]
- Maximum tolerated dose (MTD) [7]: > 200 mg/kg
- Extension of life span of tumor-bearing mice (OVCAR-3 xenograft; 79 mg/kg): 79%
- Extension of life span of tumor-bearing mice (OVCAR-3 xenograft; 134 mg/kg): 133%
- Extension of life span of tumor-bearing mice (OVCAR-3 xenograft; 200 mg/kg): 124%

Compound: 2-(3-Benzo[b]furyl)-6,7-methylenedioxyquinolin-4-one [Compound 37]
- IC50 [2]: 590 nM
- Inhibition of Colchicine Binding % inhibition at tested concentration, 1 µM (tubulin): 39%
- Inhibition of Colchicine Binding % inhibition at tested concentration, 5 µM (tubulin): 51%
- IC50 [3]: 1870 nM
- Growth inhibition, NCI preliminary screening ([8]; HCC-2998, KM-12, SF-539, SNB-75, SK-MEL-5, IGROV1, OVCAR-3): significantly inhibited the growth
- Cytotoxicity against leukemia cell lines, NCI preliminary screening ([8]; many leukemia cell lines (Figure 5)): potent selective cytotoxicity
- IC50 [4]: 1050 nM
- IC50 [5]: 2980 nM
- IC50 (HL-60 (leukemia) cells): 30 nM
- IC50 (Hep 3B (hepatoma) cells): 90 nM
- IC50 [1]: 50 nM

Compound: 2-(3-Benzo[b]thienyl)-6,7-methylenedioxyquinolin-4-one [Compound 1]
- IC50 [2]: > 250 nM
- Inhibition of Colchicine Binding % inhibition at tested concentration, 1 µM (tubulin): 25%
- Inhibition of Colchicine Binding % inhibition at tested concentration, 5 µM (tubulin): 61%
- IC50 [3]: > 250 nM
- IC50 [4]: > 250 nM
- IC50 [5]: > 250 nM
- IC50 (HL-60 (leukemia) cells): 170 nM
- IC50 (Hep 3B (hepatoma) cells): 60 nM
- IC50 [1]: 140 nM

Compound: 2-(3-Quinolinyl)-6,7-methylenedioxyquinolin-4-one [Compound 42]
- IC50 [2]: > 100 nM
- IC50 [3]: > 100 nM
- IC50 [4]: > 100 nM
- IC50 [5]: > 100 nM
- IC50 (HL-60 (leukemia) cells): > 100 nM
- IC50 (Hep 3B (hepatoma) cells): > 100 nM
- IC50 [1]: > 100 nM

Compound: 2-(4-Quinolinyl)-6,7-methylenedioxyquinolin-4-one [Compound 41]
- IC50 [2]: > 5000 nM
- IC50 [3]: > 5000 nM
- IC50 [4]: > 5000 nM
- IC50 [5]: > 5000 nM
- IC50 (HL-60 (leukemia) cells): > 5000 nM
- IC50 (Hep 3B (hepatoma) cells): > 5000 nM
- IC50 [1]: > 5000 nM

Compound: 2-(5-Quinolinyl)-6,7-methylenedioxyquinolin-4-one [Compound 44]
- IC50 [2]: > 10000 nM
- IC50 [3]: > 10000 nM
- IC50 [4]: > 10000 nM
- IC50 [5]: > 10000 nM
- IC50 (HL-60 (leukemia) cells): > 10000 nM
- IC50 (Hep 3B (hepatoma) cells): > 10000 nM
- IC50 [1]: > 10000 nM

Compound: COc1cccc(-c2cc(O)c3cc(N4CCCC4)ccc3n2)c1 [B, 2-(3-methoxyphenyl)-6-pyrrolinylquinolin-4-one]
- Maximum tolerated dose (MTD) [7]: 25 mg/kg
- Antitumor activity against the OVCAR-3 xenograft model (OVCAR-3 xenograft; at MTD 25 mg/kg, prior in vivo study): moderate antitumor activity

Compound: O=P([O-])(O)Oc1cc(-c2ccccc2F)nc2cc3c(cc12)OCO3.[Na+] [CHM-1-P-Na]
- Metabolism of the 6,7-methylenedioxy moiety [9]: metabolized to an ortho-quinone

Compound: O=C(Nc1ccc2c(c1)OCO2)c1csc2ccccc12 [Compound 46, N-(1,3-Benzodioxol-5-yl)-1-benzothiophene-3-carboxamide]
- IC50 [10]: > 10000 nM

Compound: O=C(Nc1ccc2c(c1)OCO2)c1ccc2ccccc2c1 [Compound 50, N-(1,3-Benzodioxol-5-yl)naphthalene-2-carboxamide]
- IC50 [10]: > 10000 nM

Compound: O=C(Nc1ccc2c(c1)OCO2)c1ccnc2ccccc12 [Compound 51, N-(1,3-Benzodioxol-5-yl)quinoline-4-carboxamide]
- IC50 [10]: > 10000 nM

Compound: O=C(Nc1ccc2c(c1)OCO2)c1cccc2ncccc12 [Compound 53, N-(1,3-Benzodioxol-5-yl)quinoline-5-carboxamide]
- IC50 [10]: > 10000 nM
